hERG protect: hERG rescue from dofetilide block, primary screen, cell-based, CHO-hERG, FluxOR thallium flux, dofetilide IC70 | Voltage-gated inwardly rectifying potassium channel KCNH2 (Homo sapiens), Q12809 | dofetilide IC70 present | activation (rescue from dofetilide block), less the hit threshold, % at 10 µM | hit rate 0.51% among 310,000;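 active = activation above the mean of controls blocked by dofetilide plus 5 SD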;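 note: thallium influx through hERG after potassium depolarization seen as dye fluorescence rise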
KCC2 mod: KCC2 cotransporter modulators, thallium flux, primary screen, cell-based, HEK293 KCC2, FluoZin-2 fluorescence, MLSMR; KCC2 cells, thallium flux FluoZin-2 fluorescence; Solute carrier family 12 member 5 (Homo sapiens), Q9H2X9; hit rate 2.2% among 190,000; AID 1456, 2008; B-score of Tl+ flux slope (higher = more flux/activation; lower = inhibition) at 10 µM;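 active = thallium flux slope and its plate-corrected score both differing from the plate sample mean at a set confidence after two filtering rounds, in either direction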;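 note: slope of fluorescence scaled to starting intensity during 10 to 20 s after thallium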
KCNQ1 act: potentiators or activators of KCNQ1 channel, primary screen, cell-based, thallium flux, high-throughput; Potassium voltage-gated channel subfamily KQT member 1 (Homo sapiens), P51787; CHO-K1 KCNQ1, thallium flux FluxOR fluorescence; stronger effect = higher value; B-score at 10 µM; hit rate 0.35% among 310,000; AID 2648, 2010;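 active = fluorescence ratio B-score, a plate-corrected score, at least three library SD, with initial intensity B-score within 5 SD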
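Material: CHO-K1 cells stably expressing KCNQ1. Medium: assay buffer for compound exposure, DMSO matched across wells. Reagent: K+/Tl+ depolarizing stimulus. Compound dosing: single-concentration screen. Times: 37 °C overnight plating, 90-min dark dye load, 20-min compound pretreatment. Technique: FluxOR Tl+ flux fluorescence.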
KCNQ1 block: inhibitors of human KCNQ1 channel, primary screen, cell-based, thallium flux, high-throughput; Potassium voltage-gated channel subfamily KQT member 1 (Homo sapiens), P51787; CHO-K1 KCNQ1, FluxOR thallium flux fluorescence; stronger effect = higher value; B-score at 10 µM; hit rate 1.3% among 310,000; AID 2642, 2010;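 active = compounds whose thallium flux B-score, printed positive for inhibition, exceeds three library SD while starting fluorescence stays within three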;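 note: channel opened by potassium depolarization with thallium stimulus after 20 min compound exposure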
KCNK9 block: KCNK9 potassium channel inhibitors, primary screen, HEK293 cells, thallium flux | FluxOR thallium flux fluorescence; stronger effect = lower value | B-score at 10 µM | hit rate 1.2% among 310,000 | AID 488922, 2010;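 active = ratio B-score over 3 SD below the library mean, with starting fluorescence within 5 SD of its mean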;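 note: negative B-score means less thallium flux so channel inhibition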
KCNK3 inh: human KCNK3 channel inhibitors, primary screen, CHO cells, FluxOR thallium flux, B-score; FluxOR fluorescence; stronger effect = lower value; B-score at 10 µM; hit rate 0.84% among 340,000; AID 602410, 2012;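 active = B-score under library mean minus 4 SD, starting fluorescence ratio at most library mean plus 5 SD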;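 note: more negative B-score means stronger inhibition of thallium flux through KCNK3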
KCNQ1 inh valid: KCNQ1 potassium channel inhibitors, confirmation, cell-based, Tl flux, duplicate | shares compounds with KCNQ1 block | KCNQ1 cell line, FluxOR thallium flux fluorescence | inhibition, % at 10 µM | hit rate 93% among 1,600 | AID 588353, 2011;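 active = primary screen active, with duplicate mean exceeding buffer control mean plus 3 SD of buffer wells, cut at about 28% in these data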
CHO Tl flux: thallium flux effects in parental CHO cells, counter-screen for KCNQ1 inhibitor project, cell-based, Tl flux; shares compounds with KCNQ1 block; parental CHO-K1, FluxOR thallium flux fluorescence ratio; stronger effect = lower value; zero means no signal rise above baseline; fluorescence ratio (Tl flux) at 10 µM; hit rate 21% among 1,600; AID 588366, 2011;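 active = mean of duplicate thallium-flux fluorescence ratios in parental host cells more than 5 SD below the buffer control mean, cut at about 0.38 in these data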;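 note: ratio is peak minus minimum fluorescence divided by baseline fluorescence; actives read low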
KCNQ1 APC inh: KCNQ1 channel inhibitors, confirmation, orthogonal assay, cell-based, automated electrophysiology; KCNQ1-CHO cells, automated patch clamp current; shares compounds with KCNQ1 block; AID 624120, 2012; hit rate 20% among 490; calls only at 10 µM;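 active = KCNQ1 current drop exceeding 3 SD of negative control wells, seen in both duplicate runs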;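 note: steady state current during a 2 s step from -80 to +40 mV; negative values mean current inhibition and positive values mean potentiation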
KCNQ2 inh: KCNQ2 channel inhibition, selectivity assay for KCNQ1 inhibitor project, cell-based | inhibition, % at 10 µM | shares compounds with KCNQ1 block | hit rate 71% among 1,600 | KCNQ2 cells, FluxOR thallium flux fluorescence;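 active = mean percent inhibition of the KCNQ2 thallium signal more than 5 SD above the buffer-only control wells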;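 note: KCNQ2 expressed in CHO cells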
KCNQ1 KCNE1 spec: KCNQ1/KCNE1 channel inhibition, selectivity assay for KCNQ1 inhibitor project, CHO-K1 cells, thallium flux, FluxOR. shares compounds with KCNQ1 block. FluxOR thallium flux fluorescence. inhibition, % at 10 µM. hit rate 77% among 1,600;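 active = mean percent inhibition of duplicate wells above the buffer-only control mean plus 3 SD of those controls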
Target sequence (P51787 whole entry, looked up): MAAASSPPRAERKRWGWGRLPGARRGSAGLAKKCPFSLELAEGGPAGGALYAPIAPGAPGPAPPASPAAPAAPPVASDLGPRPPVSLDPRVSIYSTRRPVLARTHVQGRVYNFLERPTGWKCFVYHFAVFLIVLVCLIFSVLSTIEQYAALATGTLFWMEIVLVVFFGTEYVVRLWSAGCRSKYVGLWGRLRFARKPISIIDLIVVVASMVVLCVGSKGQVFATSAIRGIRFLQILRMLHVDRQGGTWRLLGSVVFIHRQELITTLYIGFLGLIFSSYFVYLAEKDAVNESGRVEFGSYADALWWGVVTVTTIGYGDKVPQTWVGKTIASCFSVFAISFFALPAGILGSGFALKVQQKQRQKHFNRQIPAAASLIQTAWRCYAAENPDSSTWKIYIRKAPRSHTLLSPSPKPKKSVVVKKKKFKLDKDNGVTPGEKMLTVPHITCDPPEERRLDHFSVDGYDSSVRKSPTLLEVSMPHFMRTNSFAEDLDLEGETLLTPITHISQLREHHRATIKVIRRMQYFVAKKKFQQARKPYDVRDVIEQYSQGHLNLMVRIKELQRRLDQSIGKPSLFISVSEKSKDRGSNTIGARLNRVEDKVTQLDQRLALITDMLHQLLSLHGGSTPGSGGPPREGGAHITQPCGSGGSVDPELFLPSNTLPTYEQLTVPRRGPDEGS
Of the large screens only hits and unclear results are named; the others gave an inactive call (follow-up assays come after a bar, where shown). Compounds with a hit are over-represented: about 4.1% of the library has one in this group of screens.

O=C(Nc1ccncc1)Nc1ccc(Cl)cc1	KCNQ1 block 7 (no result: KCC2 mod) | KCNQ1 inh valid 28 | CHO Tl flux inactive | KCNQ2 inh inactive | KCNQ1 KCNE1 spec inactive
Cc1nc(N2CCC(C)CC2)c2c(C)c(C(=O)Nc3ccc4c(c3)OCCO4)sc2n1	KCNQ1 block 8 (no result: KCC2 mod) | KCNQ1 inh valid 112 | CHO Tl flux inactive | KCNQ1 APC inh inactive | KCNQ2 inh 120% | KCNQ1 KCNE1 spec 92%
O=S(=O)(c1ccc(Br)cc1Cl)N1CCN(CCO)CC1	none
CC(C)(C)c1nc(NC(=O)Nc2ccccc2)sc1Br	KCNQ1 block 7 | KCNQ1 inh valid 92 | CHO Tl flux inactive | KCNQ1 APC inh inactive | KCNQ2 inh inactive | KCNQ1 KCNE1 spec 69%
CCOC(=O)C1CCN(C2=C(NS(=O)(=O)c3ccc(Cl)cc3)C(=O)c3ccccc3C2=O)CC1	KCNQ1 block 6 | KCNQ1 inh valid 124 | CHO Tl flux 0.32 | KCNQ2 inh 135% | KCNQ1 KCNE1 spec 182%
N#C/C(=C\c1ccccc1[N+](=O)[O-])C(=O)NC1CCCCC1	none
Cc1ccc(NC(=O)c2ncn(CCCN(C)CCc3ccccn3)n2)cc1C	none (no result: hERG protect, KCC2 mod, KCNQ1 act, KCNQ1 block, KCNK9 block)
CCOC(=O)CSC1=C(C#N)C(c2ccco2)C(C(=O)Nc2cccc(C(F)(F)F)c2)=C(C)N1 (stereo not drawn)	KCNQ1 block 8 | KCNQ1 inh valid 145 | CHO Tl flux inactive | KCNQ1 APC inh inactive | KCNQ2 inh 125% | KCNQ1 KCNE1 spec active
Cc1cccc(OCC(=O)Nc2ccccc2N2CCN(C(=O)C(C)C)CC2)c1C	none
Cc1sc(NC(=O)CSc2ncn(-c3ccccc3)n2)nc1-c1ccccc1	KCNQ1 block 6 | KCNQ1 inh valid 32 | CHO Tl flux inactive | KCNQ2 inh 77% | KCNQ1 KCNE1 spec inactive
COc1ccccc1NC(=O)N(Cc1ccccc1)c1ccccn1	KCNQ1 block 7 (no result: KCC2 mod) | KCNQ1 inh valid 95 | CHO Tl flux inactive | KCNQ1 APC inh inactive | KCNQ2 inh 85% | KCNQ1 KCNE1 spec 102%
COc1ccc(N2CCc3c(C)nc4c(OC)cc(OC)cc4c32)cc1	KCNQ1 block 6, KCNK3 inh -10 | KCNQ1 inh valid inactive | CHO Tl flux inactive | KCNQ2 inh inactive | KCNQ1 KCNE1 spec inactive
Cc1ccc2nc(-c3ccccc3)c(CN3CCSCC3)n2c1	none
Cc1csc2ncnc(N3CCN(S(=O)(=O)c4cccc(C(F)(F)F)c4)CC3)c12	KCNQ1 block 19 (no result: KCC2 mod) | KCNQ1 inh valid 134 | CHO Tl flux inactive | KCNQ1 APC inh inactive | KCNQ2 inh 113% | KCNQ1 KCNE1 spec 130%
CS(=O)(=O)N(CC(=O)NCCSCc1ccccc1Cl)c1ccc(F)cc1	none (no result: KCC2 mod)
CCN1CCN(CCNC(=O)c2ccc(/C=C3/Sc4ccccc4N(Cc4cccc(Cl)c4)C3=O)cc2)CC1	KCNQ1 block 14 | KCNQ1 inh valid 80 | CHO Tl flux 0.34 | KCNQ2 inh 97% | KCNQ1 KCNE1 spec 145%
COc1ccc(NC(=O)N(C)C[C@H]2Oc3ccc(NC(=O)NC4CCCCC4)cc3C(=O)N([C@H](C)CO)C[C@@H]2C)cc1	none (no result: hERG protect, KCC2 mod, KCNQ1 act, KCNQ1 block, KCNK9 block)
S=c1[nH]nc(-c2cccc(Cl)c2)n1/N=C/c1ccc(-c2ccccc2Br)o1	none
CCN1/C(=C/c2ccc3cc(C)ccc3[n+]2CC)Sc2ccccc21	KCNQ1 block 17 | KCNQ1 inh valid active | CHO Tl flux 0.035 | KCNQ2 inh inactive | KCNQ1 KCNE1 spec inactive
Cc1ccc(O)c(-c2cc(C(F)(F)C(F)F)[nH]n2)c1	KCNQ1 block 6 (no result: KCC2 mod) | KCNQ1 inh valid 93 | CHO Tl flux inactive | KCNQ1 APC inh active | KCNQ2 inh 105% | KCNQ1 KCNE1 spec 129%
Cc1ccc(OCc2cc(C(=O)N3CCC(Oc4cccnc4)CC3)no2)cc1C	KCNQ1 block 7 (no result: KCC2 mod) | KCNQ1 inh valid 114 | CHO Tl flux inactive | KCNQ1 APC inh inactive | KCNQ2 inh 83% | KCNQ1 KCNE1 spec 52%
CSc1nc(SCCN(C)C)c2c3c(sc2n1)COC(C)(C)C3	none
COc1ccc(CNC(=O)c2c(O)c3ccccc3n(C)c2=O)cc1OC	none
O=C(c1cnc2c(c1)COc1ccc(Cl)cc1-2)c1ccccc1O	none
Cc1ccc(NC(=O)c2cccc(S(=O)(=O)N3CCN(c4ccccc4)CC3)c2)nc1	none (no result: KCC2 mod)
CCC(C(=O)OC)n1cnc2scc(-c3ccc(C)c(C)c3)c2c1=O (stereo not drawn)	KCNQ1 block 7 (no result: KCC2 mod) | KCNQ1 inh valid 52 | CHO Tl flux inactive | KCNQ2 inh 61% | KCNQ1 KCNE1 spec inactive
CC(OC(=O)c1ccc(Br)o1)C(=O)NCC1CCCCC1 (stereo not drawn)	none (no result: hERG protect, KCC2 mod, KCNQ1 act, KCNQ1 block, KCNK9 block)
CCOC(=O)c1cc(-c2ccccc2)sc1NC(=O)CC(C)C	KCNQ1 block 6 | KCNQ1 inh valid 100 | CHO Tl flux 0.35 | KCNQ2 inh 127% | KCNQ1 KCNE1 spec 116%
COc1ccc(Cl)c2sc(N(CCN(C)C)C(=O)C3=COCCO3)nc12	none (no result: hERG protect, KCC2 mod, KCNQ1 act, KCNQ1 block, KCNK9 block)
Cc1cc(C)c(O)c(-c2cc(C(=O)Nc3ccc(S(=O)(=O)N4CCOCC4)cc3)[nH]n2)c1	KCNQ1 block 6 | KCNQ1 inh valid 133 | CHO Tl flux 0.37 | KCNQ2 inh 94% | KCNQ1 KCNE1 spec active
C=C1C(=O)O[C@H]2C[C@]3(C)C([C@@H](OC(=O)/C(C)=C/C)[C@H]12)[C@](C)(O)CC[C@H]3O (stereo partly drawn)	none (no result: KCC2 mod)
CC(Oc1ccccc1F)C(=O)NNC(=O)c1ccc(F)c(S(=O)(=O)N2CCOCC2)c1 (stereo not drawn)	none (no result: KCC2 mod)

Bioassay records: PubChem BioAssay, several laboratories
